# DENV2 CPE: protects cells from dengue virus 2 cytopathic effect; DENV2-infected cells, cytopathic effect rescue, plate reader; CPE inhibition, % at 9.99 µM; 350,000 tested, 1.7% active; AID 651640; in the data active means CPE inhibition above about 20%, passing the limit was not always enough; inconclusive means no clear call, values can overlap the other calls; tested in BHK-21 cells
# ERAP1 HTS inh: blocks human ERAP1 aminopeptidase activity; AID 652197; inhibition, % at 10.7 µM; 340,000 tested, 0.15% active; recombinant ERAP1, Leu-AMC fluorescence, 60 min;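 active means mean replicate inhibition of at least 30%, or all replicates individually reaching that 30% level; inactive means mean below 30% and not every replicate reaching it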
# FGF22 binding: FGF22 (human) thermal shift binding; Q9HCT0; recombinant FGF22 thermal shift, SYPRO orange fluorescence; percent of sucrose octasulfate shift, DMSO zero; 340,000 tested, 1.5% active; activity (Tm shift, normalised), % at 9.99 µM;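 active means mean Tm shift, scaled 0 neutral to 100 positive control, at about 1.3% or above, every replicate too, limit read from the data; inconclusive means no clear call, values can overlap the other calls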
# Target sequence (Q9HCT0 whole entry, looked up): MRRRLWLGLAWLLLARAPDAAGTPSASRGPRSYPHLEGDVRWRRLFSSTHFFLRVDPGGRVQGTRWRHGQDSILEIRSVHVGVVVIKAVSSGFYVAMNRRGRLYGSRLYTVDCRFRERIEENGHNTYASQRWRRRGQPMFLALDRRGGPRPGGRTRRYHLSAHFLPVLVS
# CFTR F508del cor: correctors of CFTR F508del function in bronchial epithelial cells; CFBE cells, YFP halide quenching; stimulated with forskolin plus potentiator P3; % fluorescence drop versus neutral controls; activity (quench increase), % at 7.58 µM; 350,000 tested, 0.36% active; AID 720511;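 active means mean added fluorescence quench of at least 8% versus neutral control, with both replicates also reaching 8%; inconclusive means only one of the mean or replicate conditions met; inactive means mean below 8% and not both replicates reaching 8%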;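 further: cells transiently co-express mutant CFTR-F508del with the halide-sensitive YFP; corrector assay measuring rescue of mutant channel to the surface after 24 h compound exposure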
# E-selectin induc: induces E-selectin expression in human endothelial cells. P16581. HUVEC E-selectin immunofluorescence imaging; normalized: neutral wells 0, TNF-alpha wells 100. activation, % at 7.58 µM. 260,000 tested, 0.37% active. AID 686992;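 active means mean E-selectin-positive cell signal at least 10% of the positive control, reached in at least 60% of replicates, without over 20% cell loss; inconclusive means no rule given, readout overlaps actives, possibly toxicity-flagged; inactive means the rest, including those meeting only one limit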
#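 Assay system: HUVEC, human umbilical vein endothelial cells / Amount: 3,000 HUVEC/well / Controls: TNF-alpha positive control, DMSO neutral control / Compound dosing: single concentration / Medium: EGM-2 over gelatin coat / Evaluation: percent E-selectin-positive cells / Signal: immunofluorescence imaging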
# A number is an active result; n = inactive; u = inconclusive; x = no result shown. In the library only some 3.7% were active in any assay of this set; here they are far more common.
SMILES,DENV2 CPE,ERAP1 HTS inh,FGF22 binding,CFTR F508del cor,E-selectin induc
COc1cc2c(cc1OC)CC(=O)N(C)CC2,n,n,n,n,x
O=C(CN(C1CCCCC1)S(=O)(=O)c1ccc(F)cc1)NCC1CCCO1 (stereo not drawn),n,n,n,21,n
CO[C@H]1CN(C)C(=O)c2ccc(NC(=O)C3CC3)cc2OC[C@@H](C)N(CC2CCOCC2)C[C@@H]1C,x,x,x,n,n
OC[C@@H]1[C@H](c2ccccc2)C2(CN(Cc3cccnc3)C2)N1Cc1ccncc1,20,n,n,n,n
CCNC(=O)Nc1ccc2c(c1)C(=O)N(C)[C@@H]1CC[C@H](CC(=O)NCC3CC3)O[C@H]1CO2,n,x,n,n,n
COc1cc(CCCN2C(=S)NC[C@@H]2c2ccccc2)cc(OC)c1OC,25.1,x,n,n,n
C[C@H](CO)N1C[C@H](C)[C@@H](CN(C)Cc2ccccn2)Oc2cc(C#C[C@@H](C)O)ccc2S1(=O)=O,n,n,n,n,n
C[C@@H]1CN([C@@H](C)CO)C(=O)Cc2cc(NC(=O)CCCCCC(=O)Nc3ccccc3N)ccc2O[C@H]1CN(C)Cc1ccc(-c2ccccc2)cc1,25.0,n,n,n,x
CN(C)C(=O)C[C@@H]1CC[C@@H](NC(=O)c2ccc(F)cc2)[C@H](CO)O1,45.2,n,n,n,n
COc1ccc(OCC(=O)N/N=C/C=C/c2ccccc2)cc1,n,n,42.9,9.0,n
CC(=O)c1sc(NC(=O)c2ccc(Br)o2)nc1C,n,n,n,n,n
Cc1noc(C)c1S(=O)(=O)Nc1ccc2c(c1)C(=O)N([C@H](C)CO)C[C@H](C)[C@@H](CN(C)Cc1ccc3c(c1)OCO3)OCCCC[C@H](C)O2,n,n,n,n,n
Cc1cccc(C)c1NC(=O)CN1CCN(C(=O)CN2C(=O)NC3(CCCCC3C)C2=O)CC1 (stereo not drawn),25,n,n,n,n
CN(C(=O)c1ccccc1C(=O)OCC(=O)Nc1ccc(OC(F)F)cc1)c1ccccc1,n,n,n,n,n
COCC(=O)N1[C@@H]2Cn3c(ccc(/C=C/c4ccccc4)c3=O)[C@H]1[C@@H](C(=O)N1CCOCC1)[C@@H]2CO,n,128,n,x,n
Cc1ccc(S(=O)(=O)Nc2cccc3c2O[C@H](CN(C)S(=O)(=O)c2cccs2)[C@@H](C)CN([C@@H](C)CO)C3=O)cc1,63.3,n,n,n,n
C[C@H](CO)N1C[C@H](C)[C@H](CN(C)C)Oc2c(NC(=O)C3CC3)cccc2C1=O,n,n,n,n,n
COc1cc2c(cc1OC)CN(C(=O)CCOc1ccccc1)CC2,n,n,n,n,x
CCCNC(=O)N(C)C[C@@H]1Oc2ncc(C#CC3CC3)cc2C(=O)N([C@@H](C)CO)C[C@@H]1C,n,n,n,n,n
COc1ccc(C(=O)NCCNc2nc3c(C)cccc3cc2C#N)cc1OC,29,n,n,n,n
CCn1c(SC(C)C(=O)NCC2CCCO2)nc2ccccc21 (stereo not drawn),n,n,n,14.6,n
CCc1cccc(-n2c(C)cc(O)cc2=O)c1,61,n,n,n,n
CNC[C@@H]1Oc2c(NS(=O)(=O)c3ccc(Cl)cc3)cccc2C(=O)N([C@@H](C)CO)C[C@@H]1C,n,n,n,n,n
CO[C@@H]1CN(C)C(=O)c2cc(NS(=O)(=O)c3cn(C)cn3)ccc2OC[C@H](C)N(CCC(F)(F)F)C[C@H]1C,x,x,x,n,n
Cc1ccc(Cc2cnc(N3C(=N)SC(C)C3=O)s2)cc1 (stereo not drawn),n,n,43.2,n,n
COc1ccc(CN(C)C[C@H]2OCCCC[C@H](C)Oc3ccc(NC(=O)c4ccncc4)cc3C(=O)N([C@@H](C)CO)C[C@H]2C)cc1,n,n,n,n,n

# Compound activity as filed in PubChem.
